Laboratory results: ChEMBL document CHEMBL4513216, “Probing the Open Global Health Chemical Diversity Library for Multistage-Active Starting Points for Next-Generation Antimalarials” (ACS Infect Dis, 2020)

Experiment: Toxicity liver stage against HepG2, at 10uM
Format: cell-based
Design: test concentration 10 uM, cell line HepG2-A16-CD81EGFP
Settings: human, HepG2-A16-CD81EGFP cells; read-out: INHIBITION
In short: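 Uninfected HepG2-A16-CD81EGFP cells, 3 × 10^3 per well, 1536-well, plated on prespotted compound at 10 μM final, parasite-free screening media added to match infected plates; puromycin 10 μM positive, DMSO 0.5% negative; run in parallel with 48 h PbLuc assay at 37 °C, 5% CO2; viability by CellTiter-Glo luminescence, normalized to controls.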

SMILES | cytotoxicity at 10 µM
COc1ccccc1OCC(=O)N1C[C@@H]2CN(C)CCO[C@@H]2C1 | -2.94%
CC(c1nc(C2CC2)no1)N1CCN(CCS(C)(=O)=O)CC1 (stereo not drawn) | 7.41%
Cc1cccc(OCCC(=O)NCC2CN(C)CCO2)c1C (stereo not drawn) | -6.3%
CC(C)NC(=O)N1CCc2onc(C(=O)NCCN(C)C)c2C1 | 0.0529%
O=C(NC1CCc2[nH]c(=O)ccc2C1)C1CCOCC1 (stereo not drawn) | 1.42%
CCCc1nc(CN2CCCCC2Cn2cncn2)cs1 (stereo not drawn) | -5.61%
CCn1cc(CNC(=O)C2CCCC2)cn1 | 9.18%
Cc1cn(Cc2nc(CC(C)C)nn2-c2ccccn2)c(=O)[nH]c1=O | -8.66%
CC(C)C(Nc1nc(C(F)(F)F)nc2ccccc12)C(=O)O (stereo not drawn) | -1.98%
COc1cccc(-c2nnn(C3CCN(CC(F)(F)F)C3=O)n2)c1 (stereo not drawn) | 3.34%
CCn1ccnc1CN1CCN(CCOc2cccc(C#N)c2)CC1 | -6.95%
CN(CCc1ccccc1)Cc1nc(Cc2cccc(F)c2)no1 | 0.276%
Cc1cccc(CC(=O)N2CCCCC2CN)c1 (stereo not drawn) | 5.68%
CN(C)CC1CN(Cc2csc(C3CCCC3)n2)CCO1 (stereo not drawn) | -7.32%
O=C(c1ccncc1)N1CCC2(COc3ncccc3S(=O)(=O)N2)C1 (stereo not drawn) | 9.62%
CNc1nc(C(=O)N2C[C@@H]3CC[C@H]2CN(S(C)(=O)=O)C3)cs1 | 0.977%
Cc1cc(C2CCCN2C(=O)NCc2ccccn2)on1 (stereo not drawn) | 1.47%
CC(=O)N1CCC2(CC1)CN(CC(C)C)CC21CCNC1=O (stereo not drawn) | -1.07%
CC(C)N1CCC2(CC1)CN(C)C(=O)C[C@H]2C(F)(F)F | -160%
Cc1cc(OCC(=O)NC(C)c2ccc(N3CCOCC3)cc2)no1 (stereo not drawn) | -12.9%
Cc1ncc(CN2CCOCC2)c2cc(C(=O)c3ccc(Br)cc3)oc12 | 3.54%

SMILES | cytotoxicity at 10 µM
Fc1ccc2[nH]c(C3CCCN3CCc3ccccn3)nc2c1 (stereo not drawn) | -9.7%
Cc1cc(C(=O)N2CCCN(Cc3cnn(C)c3)CC2)no1 | -2.92%
CCC1=N[C@@]2(CC[C@@H]3CN(C(=O)NCc4cccc(F)c4)C[C@@H]32)C(=O)N1 | -69.4%
CCN1C(=O)CC(N(C)Cc2nc3ccccc3c(=O)[nH]2)C1=O (stereo not drawn) | 2.06%
CC(C)[C@H]1CN(Cc2ccccn2)C[C@@H]1NS(=O)(=O)C1CC1 | -0.578%
COc1ccc2c(ccn2CCC(=O)O)c1 | 15.4%
O=C(c1ccccc1)N1C[C@H]2CC[C@@H](C1)N(C(=O)CN1CCOCC1)C2 | 9.23%
CCn1cnnc1CNC(=O)C1CCCN(Cc2cccc(F)c2)C1 (stereo not drawn) | 3.5%
CN(CC(=O)N1CCCC1)C(=O)c1ccccc1Nc1ccccc1 | 11.3%
CC(C)OCCCNC(=O)CS(=O)(=O)Cc1ccc(C(C)C)cc1 | 0.239%
CC(C)c1nccc(CN2CCCC(O)(CN3CCCC3)C2)n1 (stereo not drawn) | -0.413%
Cc1nc(N2CCOCC2)nc(C)c1NC(=O)c1ccco1 | 1.9%
CCc1nc(CN2CCCC(Cn3nc(C)nc3C)C2)no1 (stereo not drawn) | -2.68%
Cc1nc(CN2CCCC(N(C)CC3(O)CCCCC3)C2)no1 (stereo not drawn) | -10.3%
CC(C)CN(CC(F)(F)F)S(=O)(=O)c1cc(C(N)=O)n(C)c1 | -3.22%
Cc1nn(C)c(N(C)C)c1CNCc1ccc2c(c1)OCO2 | -2.51%
CCOCC1CN(S(C)(=O)=O)Cc2nn(C)cc21 (stereo not drawn) | -95.9%
CCN(CCC(F)(F)F)C(=O)Nc1cccc(N2CCOCC2)c1 | -8.02%
CC(=O)Nc1nc(C(=O)Nc2ccc(N3CCCCC3)nc2)cs1 | 9.46%
CCSc1ccccc1C(=O)NCCn1nc(-n2cncn2)ccc1=O | -5.65%
Cc1cc(C(=O)Nc2cccn(Cc3ccc(F)cc3)c2=O)no1 | 3.15%

SMILES | cytotoxicity at 10 µM
CN(C)C1CCC2(CCN(Cc3cccnc3)CC2)c2ccccc21 (stereo not drawn) | 3.15%
Cc1ccc(C(=O)N2C[C@H]3CNC[C@H]3C2)cn1 | -1.16%
CN(C)C(C(=O)N1CC(Oc2ccccc2F)C1)c1ccc(F)cc1 (stereo not drawn) | 1.28%
Cc1cnc(C(=O)N2CCCCC2c2ccc(CN(C)C)cc2)cn1 (stereo not drawn) | -2.46%
COCCC(=O)N1CCCC(CCC(=O)NCc2ccccc2F)C1 (stereo not drawn) | 11%
CCCN(CC)C(=O)c1ncn2c1CN(C)S(=O)(=O)c1ccccc1-2 | -152%
CCCNC(=O)CSCc1ccc(S(=O)(=O)N(C)C)o1 | 9.8%
CN1CCc2nnc(C3CCCN3S(=O)(=O)c3ccc(F)cc3)n2CC1 (stereo not drawn) | -0.594%
CC(C)N(CCNC(=O)c1ccc(S(=O)(=O)NC2CC2)cc1)C(C)C | -65.8%
CC(C)c1cc(NC(=O)CN2CCn3c(nnc3C3CC3)C2)on1 | -14.1%
CCOc1ccc(Cl)cc1C(C(=O)O)N1CCCC1 (stereo not drawn) | 0.95%
CCN(CCN1CCCCCC1)C(=O)c1cnc(-c2cccnc2)nc1 | 11.4%
CNC(=O)c1csc(-c2cccnc2)n1 | 3.19%
CN(CC(=O)Nc1cc(C(C)(C)C)n[nH]1)S(C)(=O)=O | 5.15%
CN1CCCC(c2nccnc2-c2cccc(Cl)c2)C1 (stereo not drawn) | 3.57%
Cc1ccc(C(=O)N2C[C@H]3CCC[C@@]3(COc3ccccn3)C2)nc1 | -2.23%
CN(C)C(=O)C1CCN(C(=O)c2c[nH]c3cc(Cl)ccc23)CC1 | -0.983%
Cc1ccnc(CNC(=O)C2CC(=O)N(CCN(C)C)C2)c1 (stereo not drawn) | -5.79%
COCCc1noc(CN2CCOC(CN(C)C)C2)n1 (stereo not drawn) | -1.04%
CC(C)C(=O)N1CCN(S(C)(=O)=O)CC2(CC(=O)N(C)C2)C1 (stereo not drawn) | 8.91%
CN1CC2(CCCN(c3cnccn3)C2)OC1=O (stereo not drawn) | -43.2%

SMILES | cytotoxicity at 10 µM
c1cc(CN2CCCCC2)cc(NCc2cc[nH]n2)c1 | -6.05%
Cc1ccc(OCCN(C)C(=O)CCCC(N)=O)c(C)c1 | 1.47%
CN1N=C(C(=O)N2CCCCC2)S(=O)(=O)c2ccccc21 | -183%
CC(NC(=O)NCCCN(C)S(C)(=O)=O)c1ccc(C#N)cc1 (stereo not drawn) | -5.77%
CCc1nc(CN(C(C)=O)C2CCN(CCc3cnn(C)c3)C2)no1 (stereo not drawn) | -6.38%
N#Cc1ccc(N2CC3(CCN(c4nccs4)C3)C2)nc1 | -12.5%
O=C(Nc1cnn(CC(=O)N2CCCO2)c1)c1ccccc1 | -0.134%
O=C(C1CC=CC1)N1CCC2(CCN(Cc3ccccn3)C2=O)C1 (stereo not drawn) | 0.908%
Cc1nnnn1-c1cc(NCc2cccc(C#N)c2)ccc1F | 7.09%
O=C(NC1CC1)C(c1ccccc1)N1CCN(Cc2ccc(Cl)s2)CC1 (stereo not drawn) | 4.46%
COCc1nc(CNC2CCSCC2)no1 | -9.87%
CC(=O)N(Cc1ncc(C)o1)C1CCN(Cc2ccccc2F)C1 (stereo not drawn) | -8.08%
Cc1ccc(-c2nc(CN3CCOCC3)no2)cc1N1CCNC1=O | -5.73%
COCCN1Cc2ccnn2CC(COCc2cccnc2)C1 (stereo not drawn) | -131%
CN(C)c1nc(N)nc(CSCCC(=O)Nc2ccc(F)cc2)n1 | -1.33%
CC(CNCc1ccncc1)Oc1ccccn1 (stereo not drawn) | -1.71%
CC(NC(=O)CCCN(C)C)c1cn(-c2ccccc2)nn1 (stereo not drawn) | -22.7%
CC(C)N1CCOC[C@H]1c1nc(-c2ccncc2)c[nH]1 | 6.73%
COCCn1cnc2ccc(NC(=O)C3CC3)cc2c1=O | -7.89%
COC1CCN(C(=O)Cn2ccc3ccccc32)CC1 | -12.7%
